14 compounds from ChEMBL document CHEMBL1131450, “Synthesis and antitumor evaluation of 2,5-disubstituted-indazolo[4, 3-gh]isoquinolin-6(2H)-ones (9-aza-anthrapyrazoles)” (J Med Chem, 1998) can be followed below.

Values after ≈ are worked out from the molar mass of the structure shown.

The T/C is the result in the treated group divided by that in the control group, in per cent. One may read the IC50 as the concentration at which inhibition is half-maximal.

The subject of assay [1] is P388. In words: In vivo antitumor activity was measured on systemic P388 murine leukemia cells. Optimal dose 24 mg/kg/day. The assay is classed as functional, Mus musculus. In short, it runs like this: (§1)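 CD2F1 male mice given 10⁶ P388 leukemia cells iv (day 0); drug given iv on days 1, 4 and 7. Survival expressed as T/C% = median survival time of treated / median survival of controls × 100, reported at optimal dose (mg/kg/day) or maximum tested dose.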

The test system of a further assay is LoVo/Dx (Homo sapiens). In words: cells.
For assay [2], the system named is LoVo. In words: In vitro cytotoxicity on human colon adenocarcinoma (LoVo ) tumor cell line. The assay is classed as functional, cell-based.
The test system of assay [3] is LoVo. In words: Resistance index measured as the ratio of IC50 of LoVo/Dx cell line to that of LoVo cell line. The assay is classed as functional, Homo sapiens.
The test system of assay [4] is MX1. In words: In vivo antitumor activity was measured on MX-1 human mammary carcinoma cells. TWI%=tumor weight inhibition. Optimal dose 27 mg/kg/day. The assay is classed as functional.
Assay [5] has as its system MX1. In words: In vivo antitumor activity was measured on MX-1 human mammary carcinoma cells. TWI%=tumor weight inhibition. Optimal dose 90 mg/kg/day. The assay is classed as functional.
The subject of assay [6] is P388. In words: In vivo antitumor activity was measured on systemic P388 murine leukemia cells. Maximum tested dose 40 mg/kg/day. The assay is classed as functional, Mus musculus. In short, it runs like this:
as §1

The subject of assay [7] is MX1. In words: In vivo antitumor activity was measured on MX-1 human mammary carcinoma cells. TWI%=tumor weight inhibition. Optimal dose 150 mg/kg/day. The assay is classed as functional.
The subject of assay [8] is P388. In words: In vivo antitumor activity was measured on systemic P388 murine leukemia cells. Optimal dose 7.5 mg/kg/day. The assay is classed as functional, Mus musculus. In short, it runs like this:
as §1

Assay [9] deals with P388. In words: In vivo antitumor activity was measured on systemic P388 murine leukemia cells. Maximum tested dose 12 mg/kg/day. The assay is classed as functional, Mus musculus. The method, boiled down: as §1
Assay [10] has as its system MX1. In words: In vivo antitumor activity was measured on MX-1 human mammary carcinoma cells. TWI%=tumor weight inhibition. Optimal dose 40 mg/kg/day. The assay is classed as functional.
Assay [11] relates to MX1. In words: In vivo antitumor activity was measured on MX-1 human mammary carcinoma cells. TWI%=tumor weight inhibition. Optimal dose 12 mg/kg/day. The assay is classed as functional.
Assay [12] deals with P388. The assay is classed as functional, Mus musculus.
Assay [13] relates to MX1. In words: In vivo antitumor activity was measured on MX-1 human mammary carcinoma cells. TWI%=tumor weight inhibition. Optimal dose 20 mg/kg/day. The assay is classed as functional.
Assay [14] concerns MX1. In words: In vivo antitumor activity was measured on MX-1 human mammary carcinoma cells. TWI%=tumor weight inhibition. Optimal dose 2 mg/kg/day. The assay is classed as functional.
Assay [15] concerns P388. In words: In vivo antitumor activity was measured on systemic P388 murine leukemia cells. Optimal dose 4 mg/kg/day. The assay is classed as functional, Mus musculus. The method, boiled down: as §1
The subject of assay [16] is MX1. In words: In vivo antitumor activity was measured on MX-1 human mammary carcinoma cells. TWI%=tumor weight inhibition. Optimal dose 9 mg/kg/day. The assay is classed as functional.
The test system of assay [17] is P388. In words: In vivo antitumor activity was measured on systemic P388 murine leukemia cells. Optimal dose 6 mg/kg/day. The assay is classed as functional, Mus musculus. The method, boiled down: as §1
In assay [18] the test system is P388. In words: In vivo antitumor activity was measured on systemic P388 murine leukemia cells. Maximum tested dose 60 (mg/kg/day). The assay is classed as functional, Mus musculus. In short, it runs like this:
as §1

Assay [19] concerns MX1. In words: In vivo antitumor activity was measured on MX-1 human mammary carcinoma cells. TWI%=tumor weight inhibition. Optimal dose 6 mg/kg/day. The assay is classed as functional.
Assay [20] has as its system P388. In words: In vivo antitumor activity was measured on systemic P388 murine leukemia cells. Optimal dose 3 mg/kg/day. The assay is classed as functional, Mus musculus. The method, boiled down: as §1
For assay [21], the system named is MX1. In words: In vivo antitumor activity was measured on MX-1 human mammary carcinoma cells. TWI%=tumor weight inhibition. Optimal dose at 3 mg/kg/day. The assay is classed as functional.
Assay [22] relates to P388. In words: In vivo antitumor activity was measured on systemic P388 murine leukemia cells. Optimal dose at 3 mg/kg/day. The assay is classed as functional, Mus musculus. The method, boiled down: as §1
For assay [23], the system named is MX1. In words: In vivo antitumor activity was measured on MX-1 human mammary carcinoma cells. TWI%=tumor weight inhibition. Optimal dose 17.5 mg/kg/day. The assay is classed as functional.
The subject of assay [24] is P388. In words: In vivo antitumor activity was measured on systemic P388 murine leukemia cells. Optimal dose 75 mg/kg/day. The assay is classed as functional, Mus musculus. The following applies: in the assay text read “7.5 mg/kg/day” for “75 mg/kg/day”. The method, boiled down: as §1

In turn, `CN(C)CCn1nc2c3c(c(NCCN4CCOCC4)ccc31)C(=O)c1ccncc1-2` came in with a T/C in the assay with P388 [1] of 256%. In addition, the half-maximal inhibitory concentration (IC50) is 3.63 µg/mL (≈ 8.63 µM) in the assay on LoVo/Dx (Homo sapiens) and 1.35 µg/mL (≈ 3.21 µM) in the assay on LoVo [2]. The RI with LoVo [3] is 2.7. Moreover, the TWI with MX1 [4] worked out at 48%.
In the assay on MX1 [5], `CN(C)CCn1nc2c3c(c(NCCN(CCO)CCO)ccc31)C(=O)c1ccncc1-2` gave a TWI of 97%. Besides, the IC50 with LoVo/Dx (Homo sapiens) was more than 100 µg/mL; with LoVo [2], 2.13 µg/mL (≈ 4.86 µM). This compound also registered a T/C with P388 [6] of 175%. In the assay with LoVo [3], the RI is recorded as more than 47.
In the case of `NCCn1nc2c3c(c(NCCN(CCO)CCO)ccc31)C(=O)c1ccncc1-2`, the TWI with MX1 [7] amounted to 50%. For the same compound, the IC50 in the assay with LoVo/Dx (Homo sapiens) was more than 100 µg/mL; with LoVo [2], 46.4 µg/mL (≈ 113 µM). Also, in the assay on P388 [8], the T/C came to 194%. For the same compound, the RI with LoVo [3] came out at 2.1.
Regarding `CCN(CC)CCNc1ccc2c3c(nn2CCN)-c2cnccc2C(=O)c13`, in the assay on P388 [9], the T/C was determined as 147%. For the same compound, the half-maximal inhibitory concentration (IC50) came to 15.7 µg/mL (≈ 41.5 µM) in the assay on LoVo/Dx (Homo sapiens) and 0.52 µg/mL (≈ 1.37 µM) in the assay with LoVo [2]. Moreover, in the assay on MX1 [10], the TWI is reported as 51%. The RI in the assay on LoVo [3] was 30.
As for `CN(C)CCNc1ccc2c3c(nn2CCO)-c2cnccc2C(=O)c13`, in the assay with MX1 [5], the TWI is reported as 16%. The IC50 in the assay on LoVo/Dx (Homo sapiens) was more than 100 µg/mL; in the assay with LoVo [2] it was 18.5 µg/mL (≈ 52.6 µM). For the same compound, in the assay with P388 [6], the T/C worked out at 112%. The RI with LoVo [3] is more than 5.4.
In the assay on MX1 [11], `CN(C)CCn1nc2c3c(c(NCCN(C)CCO)ccc31)C(=O)c1ccncc1-2` registered a TWI of 75%. In addition, the figures for the half-inhibitory concentration (IC50) with LoVo/Dx (Homo sapiens) and in the assay on LoVo [2] were 1.55 µg/mL (≈ 3.79 µM) and 0.049 µg/mL (≈ 0.12 µM), respectively. The T/C with P388 [12] was 280%. The RI with LoVo [3] was found to be 31.6.
Turning to `NCCNc1ccc2c3c(nn2CCNCCO)-c2cnccc2C(=O)c13`, the figures for the half-inhibitory concentration (IC50) in the assay with LoVo/Dx (Homo sapiens) and with LoVo [2] were more than 100 µg/mL and 2.17 µg/mL (≈ 5.92 µM), respectively. In the assay on MX1 [13], this compound had a TWI of 74%. In the assay with P388 [12], this compound returned a T/C of 175%. Also, the RI with LoVo [3] is listed as more than 46.
As for `CN(C)CCNc1ccc2c3c(nn2CCN(C)C)-c2cnccc2C(=O)c13`, the IC50 turned out to be 1 µg/mL (≈ 2.64 µM) in the assay on LoVo/Dx (Homo sapiens) and 0.35 µg/mL (≈ 0.925 µM) in the assay with LoVo [2]. In addition, the TWI in the assay on MX1 [14] is on record as 56%. For the same compound, the T/C with P388 [15] is 381%. Further, the RI with LoVo [3] was determined as 2.8.
`CN(C)CCn1nc2c3c(c(NCCNCCO)ccc31)C(=O)c1ccncc1-2` returned a TWI with MX1 [16] of 99%. In the assay with P388 [17], this compound came in with a T/C of 194%. Moreover, the figures for the half-maximal inhibitory concentration (IC50) in the assay with LoVo/Dx (Homo sapiens) and in the assay with LoVo [2] were 41.2 µg/mL (≈ 104 µM) and 0.2 µg/mL (≈ 0.507 µM), respectively. Besides, in the assay with LoVo [3], the RI was 206.
Regarding `NCCNc1ccc2c3c(nn2CCO)-c2cnccc2C(=O)c13`, the IC50 with LoVo/Dx (Homo sapiens) is more than 100 µg/mL; with LoVo [2], 28.6 µg/mL (≈ 88.4 µM). Besides, the RI in the assay on LoVo [3] was more than 3.5. This compound also returned a T/C in the assay on P388 [18] of 106%.
In the case of `NCCn1nc2c3c(c(NCCN4CCOCC4)ccc31)C(=O)c1ccncc1-2`, the half-inhibitory concentration (IC50) in the assay with LoVo/Dx (Homo sapiens) was more than 100 µg/mL; in the assay with LoVo [2] it was 1.76 µg/mL (≈ 4.48 µM). Besides, in the assay with P388 [6], the T/C was 129%. This compound also came in with a TWI in the assay on MX1 [10] of 32%. Further, in the assay with LoVo [3], the RI is more than 57.
On to `CNCCNc1ccc2c3c(nn2CCN)-c2cnccc2C(=O)c13`, for which the values for the IC50 in the assay on LoVo/Dx (Homo sapiens) and in the assay on LoVo [2] were 10.2 µg/mL (≈ 30.3 µM) and 0.21 µg/mL (≈ 0.624 µM), respectively. This compound came in with a TWI with MX1 [19] of 70%. In the assay on P388 [20], this compound came in with a T/C of 153%. Further, the RI in the assay on LoVo [3] is listed as 49.
In the assay with MX1 [21], `O=C1c2c(O)ccc(O)c2C(=O)c2c(NCCNCCO)ccc(NCCNCCO)c21` [MITOXANTRONE] showed a TWI of 57%. Also, the figures for the IC50 with LoVo/Dx (Homo sapiens) and in the assay with LoVo [2] were 0.67 µg/mL (≈ 1.51 µM) and 0.024 µg/mL (≈ 0.054 µM), respectively. Further, in the assay on P388 [22], the T/C came to 197%. In the assay on LoVo [3], the RI was 28.
In the assay with MX1 [23], `CNCCNc1ccc2c3c(nn2CCNCCO)-c2cnccc2C(=O)c13` [NORTOPIXANTRONE] gave a TWI of 96%. Further, the T/C in the assay on P388 [24] is given as 167%. In addition, the values for the 50% inhibitory concentration (IC50) with LoVo/Dx (Homo sapiens) and in the assay on LoVo [2] were more than 100 µg/mL and 0.54 µg/mL (≈ 1.42 µM), respectively. For the same compound, in the assay with LoVo [3], the RI was more than 185.
